From PubChem BioAssay
Only some compounds are listed: those with a hit (about 5.1% of all), similar ones and a draw of the others.
BAP1 block – human BAP1 deubiquitinase inhibition; Q92560; recombinant BAP1, Ub-AMC hydrolysis fluorescence kinetic; hits give low values; calls only at 20 µM; 72,000 tested, 0.48% active;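 active means activity remaining at or below 50% of control, provided the compound also passes the data quality filters; inactive means the rest, including low values that fail the filters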;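 further: 100% = DMSO wells rate and 0% = substrate alone blank rate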
M1 antagonist – M1 muscarinic receptor (rat) antagonism; 64,000 tested, 3.4% active; AID 628; CHO-M1 cells, Fluo-4 calcium, ACh EC80 antagonist mode; hits give low values; B-score at 10 µM; P08482;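 active means calcium fluorescence response, raw or row-and-column corrected B-score, differing from the plate sample mean either way at a set confidence level, mostly lower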
Target sequence (P08482 whole entry, looked up): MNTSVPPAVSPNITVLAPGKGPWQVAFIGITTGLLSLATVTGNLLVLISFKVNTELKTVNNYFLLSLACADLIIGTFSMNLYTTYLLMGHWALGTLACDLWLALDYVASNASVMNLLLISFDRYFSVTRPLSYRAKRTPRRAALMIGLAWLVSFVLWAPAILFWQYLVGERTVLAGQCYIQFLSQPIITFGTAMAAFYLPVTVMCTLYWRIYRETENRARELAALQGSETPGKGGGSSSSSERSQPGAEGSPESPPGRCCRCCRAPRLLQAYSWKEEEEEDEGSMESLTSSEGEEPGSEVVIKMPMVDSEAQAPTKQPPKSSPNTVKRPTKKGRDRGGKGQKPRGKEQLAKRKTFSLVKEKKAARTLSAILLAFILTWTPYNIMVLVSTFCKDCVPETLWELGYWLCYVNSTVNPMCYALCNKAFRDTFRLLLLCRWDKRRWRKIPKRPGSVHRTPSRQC
Hsp90 block – displaces geldanamycin probe from tumor Hsp90. AID 429. NCI-N417 lysate Hsp90, Cy3B-geldanamycin FP displacement. 64,000 tested, 0.35% active. inhibition, % at 30 µM. P07900;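 active means inhibition above 50%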;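 further: 0% = tracer plus lysate wells and 100% = tracer alone without lysate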
M1 agonist – activates the M1 muscarinic receptor. 64,000 tested, 3% active. AID 626. CHO-M1 cells, Fluo-4 calcium fluorescence, agonist mode; hits give high values. B-score at 10 µM;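 active means fluorescence rise, raw or as B-score row- and column-corrected plate score, outside the 99.7% band of its plate's samples, either direction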
Ecoli WT expand – E. coli BW25113 growth inhibition, expanded screen. OD600 absorbance. growth inhibition, % at 100 µM. 98,000 tested, 0.15% active;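 active means growth inhibition above about 50% at one test dose, limit read from the data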;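 further: growth measured after 20 h incubation at 37 °C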
Ecoli tolC – E. coli tolC mutant growth inhibition. E. coli BW25113 tolC mutant growth, OD615. growth inhibition, % at 10 µM (by protocol). 65,000 tested, 2.2% active. AID 573;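 active means growth inhibition at or above a cutoff equal to the mean over every tested compound plus 3 SD, cut at about 60% in these data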;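 further: growth measured after 20 h incubation at 37 °C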
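Test system – E. coli BW25113 ΔtolC::kan, tolC deletion mutant strain · Detection – OD at 615 nm · Buffer or medium – LB with kanamycin 50 µg/mL · Times – 20 h compound exposure of bacteria at 37 °C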
M1 ag confirm – rat M1 muscarinic agonism, confirmation; shares compounds with M1 agonist; CHO-M1 cells, Fluo-4 calcium fluorescence, agonist mode; actives lie on both sides; fluorescence change (max-min) at 10 µM; 1,700 tested, 19% active;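 active means fluorescence change differs from the solvent-only DMSO control mean at a set confidence level in both duplicate runs; inconclusive means differs from solvent-only control mean in just one of two runs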;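 further: an EC20 dose of acetylcholine follows compound addition during the same imaging run; raw fluorescence intensity difference in instrument units with no normalization to controls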
M4 ag counter – counter-screen for M1 agonists: activity at rat M4 receptor; shares compounds with M1 agonist; CHO M4/Gqi5 cells, Fluo-4 calcium fluorescence, agonist mode; actives lie on both sides; fluorescence change (max-min) at 10 µM; 1,700 tested, 9% active; AID 1741;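 active means fluorescence change differing from the plate's solvent-only control wells at 99.7% confidence in both duplicates, whether higher or lower; inconclusive means differs from solvent controls in only one of two duplicates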
Active calls of the source: *; i = inactive; ? = inconclusive; · = not tested or not shown.

SMILES	BAP1 block	M1 antagonist	Hsp90 block	M1 agonist	Ecoli WT expand	Ecoli tolC	M1 ag confirm	M4 ag counter
Cc1c(C(=O)Nc2ccc(F)cc2)oc2ccc(S(=O)(=O)N3CCC4(CC3)OCCO4)cc12	·	-0.85	-4	4.7*	-11	48	-1.3	-35
CCOC(=O)c1c(C)oc2c1c(C(c1ccncc1)N1CCOCC1)c(O)c1ccccc12 (stereo not given)	i	0.011	7	3*	-6	40	?	-50
COc1ccc(-c2cc(-c3ccccc3O)[nH]n2)cc1OC	i	-0.92	-2	1.1	-5	46	·	·
CCCn1c(C2CC(=O)N(c3cc(OC)ccc3OC)C2)nc2ccccc21 (stereo not given)	i	-0.24	-2	3.7*	4	-2	-14	-56
CSc1nc2[nH]c3c(c2c2ncnn12)CCCC3	i	-0.18	0	8.1*	-2	6	?	-68
CCOC(=O)c1ccccc1NS(C)(=O)=O	i	·	·	·	·	·	·	·
COc1ccc(-c2cn3c(C)c(C(=O)Nc4cccc(C)n4)sc3n2)cc1	i	1.1	-4	0.72	-8	4	·	·
CCc1nc2ccccc2n1CC(=O)N1CCN(S(=O)(=O)c2cccc(C(F)(F)F)c2)CC1	i	0.44	-3	4.6*	1	20	-2.9	-8
CCOC(=O)/C(C#N)=C1\Nc2ccccc2N=C1N(CC(C)C)CC(C)C	i	-0.61	-4	8.1*	-15	11	?	-27
CCCc1nc(SCC(=O)N2CCC(Cc3ccccc3)CC2)c2c(=O)n(C)c(=O)n(C)c2n1	i	-1.2	0	4*	-17	75*	-13	-21
O=c1[nH]c(C=Cc2cccs2)c([N+](=O)[O-])c(=O)[nH]1	i	·	·	·	·	·	·	·
CCCCCn1c(SCCc2ccccc2)nc2c1c(=O)[nH]c(=O)n2C	i	0.22	3	0.35	-4	9	·	·
COc1ccc(CNC(=O)CSc2ncnc3nc[nH]c23)cc1	i	-0.83	-1	31*	-2	-12	?	-63
CCCCCCOC(=O)C(C#N)c1nc2ccccc2nc1N1CCN(C)CC1 (stereo not given)	i	1.9*	-11	5.1*	17	100*	-13	?
CCC(=NC(C)c1ccccc1)c1c(O)n(C)c(=O)n(C)c1=O (stereo not given)	i	-0.51	-2	3.8*	1	6	-6.7	-28
COc1cc(NC(=O)c2cc3c(C)nc4ccccc4c3o2)cc(OC)c1OC	i	-0.94	1	3.5*	-3	16	-14	-11
CCOC(=O)C1CCN(c2nc3ccccc3nc2C(C#N)C(=O)OC(C)C)CC1 (stereo not given)	i	-0.37	4	28*	-3	2	6.4	-33
O=C(NCCN1Cc2ccccc2C1=O)c1cccs1	i	-0.58	1	0.67	5	-16	·	·
COc1cc(C(=O)Nc2ccccc2F)cc(OC)c1OC	i	·	·	·	·	·	·	·
CCCCCCc1cc2cc(C(=O)NC)c(=N)oc2cc1O	i	-15*	-14	401*	10	15	3193*	2756*
CCOC(=O)c1c(NC(=O)c2cc(Cl)ccc2[N+](=O)[O-])sc2c1CCCCC2	i	·	·	·	·	·	·	·
O=C(CN1C(=O)c2ccccc2C1=O)N1CCN(C(=O)c2ccco2)CC1	·	·	·	·	5	·	·	·
COc1ccc(S(=O)(=O)N(Cc2cc3ccc(OC)cc3[nH]c2=O)CC2COCCO2)cc1 (stereo not given)	i	-0.19	0	4.9*	-8	6	-12	?
COC(=O)c1sc2ccccc2c1NC(=O)c1ccc(S(=O)(=O)N(C)c2ccccc2)cc1	i	·	·	·	·	·	·	·
CN1CCN(Cc2cc(COCc3ccccc3)c3cccnc3c2O)CC1	i	-1.2	1	-0.17	22	5	·	·
CCN1C(=O)c2cccc3c(S(=O)(=O)Nc4ccc(OC)cc4OC)ccc1c23	i	-1.3	1	5.3*	-13	9	-17	-18
CCOC(=O)c1nnn(-c2nonc2-n2cccc2)c1C	i	0.05	-8	-0.077	10	1	·	·
